From ChEMBL document CHEMBL4354820, “Optimizing Targeted Inhibitors of P-Glycoprotein Using Computational and Structure-Guided Approaches” (J Med Chem, 2019)

biological target: T1, P-glycoprotein (ABCB1, mouse MDR3) ATPase (Mus musculus, UniProt P21447); experiment: Inhibition of verampil-stimulated ATPase hydrolysis in recombinant mouse MDR3 expressed in Pichia pastoris measured after 30 mins in presence of NADH by coupled enzyme assay (reference value: 100 +/- 8 %); design: scale not given: the % may be the effect or the level left; conditions: recombinant mouse MDR3 (P-gp) expressed in Pichia pastoris
T1 sequence (P21447 whole entry): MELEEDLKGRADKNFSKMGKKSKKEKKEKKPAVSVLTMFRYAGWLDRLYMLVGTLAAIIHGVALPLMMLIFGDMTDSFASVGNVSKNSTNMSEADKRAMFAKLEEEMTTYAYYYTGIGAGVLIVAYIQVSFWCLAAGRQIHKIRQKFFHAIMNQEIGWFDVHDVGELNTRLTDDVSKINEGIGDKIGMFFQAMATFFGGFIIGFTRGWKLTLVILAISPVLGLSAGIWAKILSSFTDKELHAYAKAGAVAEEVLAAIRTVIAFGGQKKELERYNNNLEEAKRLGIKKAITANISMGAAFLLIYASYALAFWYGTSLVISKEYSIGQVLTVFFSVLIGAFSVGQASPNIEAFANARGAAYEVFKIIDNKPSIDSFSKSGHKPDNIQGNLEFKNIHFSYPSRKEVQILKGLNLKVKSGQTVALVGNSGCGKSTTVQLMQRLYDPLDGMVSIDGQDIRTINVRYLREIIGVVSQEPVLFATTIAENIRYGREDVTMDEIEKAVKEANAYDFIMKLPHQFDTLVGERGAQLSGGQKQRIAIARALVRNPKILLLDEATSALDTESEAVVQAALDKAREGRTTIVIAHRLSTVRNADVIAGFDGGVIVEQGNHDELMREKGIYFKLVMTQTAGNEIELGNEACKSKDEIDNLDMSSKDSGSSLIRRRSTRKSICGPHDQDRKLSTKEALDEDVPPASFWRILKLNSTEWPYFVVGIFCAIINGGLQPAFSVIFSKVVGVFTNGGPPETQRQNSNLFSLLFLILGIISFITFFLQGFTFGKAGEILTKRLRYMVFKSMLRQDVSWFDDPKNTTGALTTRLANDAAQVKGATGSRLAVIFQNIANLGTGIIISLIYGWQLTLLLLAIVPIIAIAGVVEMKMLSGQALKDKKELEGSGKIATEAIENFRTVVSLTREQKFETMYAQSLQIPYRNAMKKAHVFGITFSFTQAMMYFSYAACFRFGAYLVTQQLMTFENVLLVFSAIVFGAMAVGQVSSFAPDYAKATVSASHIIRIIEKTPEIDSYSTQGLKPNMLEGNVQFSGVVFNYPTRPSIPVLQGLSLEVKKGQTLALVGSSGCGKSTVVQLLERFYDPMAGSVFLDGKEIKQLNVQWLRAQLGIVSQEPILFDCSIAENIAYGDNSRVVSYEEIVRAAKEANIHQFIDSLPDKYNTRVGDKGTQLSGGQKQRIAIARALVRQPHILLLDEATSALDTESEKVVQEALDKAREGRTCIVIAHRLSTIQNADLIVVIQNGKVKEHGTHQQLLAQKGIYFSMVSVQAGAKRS

Compared with Cc1cc(C)c(-c2cc(NC(=O)CSc3n[nH]c(C4CC4)n3)n(-c3ccccc3)n2)cc1C, Cc1cc(C)c(-c2cc(NC(=O)CSCC(=O)N3c4ccccc4CCc4ccccc43)n(-c3ccccc3)n2)cc1C is higher in Activity at 0.5 h: 49% for the first, 50% for the second.

biological target: P-glycoprotein 1 Abcb1a (Mus musculus); experiment: Inhibition of spin-labelled adenine nucleotide interaction with mouse MDR3 P-gp expressed in Escherichia coli BL21 (DE3) assessed as apparent dissociation constant by ESR analysis (reference value: 36.5 +/- 3.6 uM); conditions: not given

Compared with Cc1cc(C)c(-c2cc(NC(=O)CSc3n[nH]c(C4CC4)n3)n(-c3ccccc3)n2)cc1C, Cc1cc(C)c(-c2cc(NC(=O)CSCC(=O)N3c4ccccc4CCc4ccccc43)n(-c3ccccc3)n2)cc1C is 1.9-fold lower in Kd: 71 µM for the first, 36.9 µM for the second.

biological target: T2, P-glycoprotein (ABCB1, MDR1) ATPase (Homo sapiens, UniProt P08183); experiment: Inhibition of verampil-stimulated ATPase hydrolysis in recombinant human MDR1 expressed in Pichia pastoris measured after 30 mins in presence of NADH by coupled enzyme assay (reference value: 100 +/- 6 %); design: scale not given: the % may be the effect or the level left; conditions: recombinant human MDR1 (P-gp) expressed in Pichia pastoris
T2 sequence (P08183 whole entry): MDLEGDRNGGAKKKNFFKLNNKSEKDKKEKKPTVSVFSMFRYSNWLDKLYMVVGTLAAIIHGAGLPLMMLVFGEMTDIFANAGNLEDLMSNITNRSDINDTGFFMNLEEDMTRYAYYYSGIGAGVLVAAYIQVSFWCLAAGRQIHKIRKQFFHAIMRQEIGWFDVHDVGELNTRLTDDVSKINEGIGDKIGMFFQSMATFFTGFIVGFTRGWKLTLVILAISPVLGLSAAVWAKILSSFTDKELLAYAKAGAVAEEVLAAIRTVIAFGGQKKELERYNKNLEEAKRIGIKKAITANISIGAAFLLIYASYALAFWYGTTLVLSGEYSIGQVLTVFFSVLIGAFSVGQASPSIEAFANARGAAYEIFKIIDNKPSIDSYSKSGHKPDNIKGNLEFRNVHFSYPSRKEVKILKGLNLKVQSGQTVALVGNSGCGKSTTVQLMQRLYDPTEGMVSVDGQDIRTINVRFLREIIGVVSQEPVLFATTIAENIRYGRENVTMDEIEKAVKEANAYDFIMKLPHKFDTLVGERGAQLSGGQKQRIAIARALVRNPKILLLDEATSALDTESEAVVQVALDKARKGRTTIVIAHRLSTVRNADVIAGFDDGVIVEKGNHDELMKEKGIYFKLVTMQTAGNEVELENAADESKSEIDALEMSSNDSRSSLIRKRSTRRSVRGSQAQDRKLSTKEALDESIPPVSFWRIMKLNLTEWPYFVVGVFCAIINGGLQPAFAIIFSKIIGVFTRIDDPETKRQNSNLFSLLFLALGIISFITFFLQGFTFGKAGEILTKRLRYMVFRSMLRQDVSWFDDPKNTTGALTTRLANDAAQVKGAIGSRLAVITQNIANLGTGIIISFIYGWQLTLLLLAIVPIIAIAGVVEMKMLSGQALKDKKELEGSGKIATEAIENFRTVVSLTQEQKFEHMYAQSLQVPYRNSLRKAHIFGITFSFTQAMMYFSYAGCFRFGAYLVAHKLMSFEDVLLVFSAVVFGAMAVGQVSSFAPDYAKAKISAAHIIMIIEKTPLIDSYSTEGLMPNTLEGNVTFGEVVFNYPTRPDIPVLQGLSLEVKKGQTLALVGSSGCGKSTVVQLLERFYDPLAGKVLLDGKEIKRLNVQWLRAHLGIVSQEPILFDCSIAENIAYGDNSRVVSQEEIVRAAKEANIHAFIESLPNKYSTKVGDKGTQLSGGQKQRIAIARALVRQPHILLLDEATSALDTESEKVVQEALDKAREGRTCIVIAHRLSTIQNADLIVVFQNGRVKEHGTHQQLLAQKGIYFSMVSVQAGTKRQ

Cc1cc(C)c(-c2cc(NC(=O)CSc3n[nH]c(C4CC4)n3)n(-c3ccccc3)n2)cc1C and Cc1cc(C)c(-c2cc(NC(=O)CSCC(=O)N3c4ccccc4CCc4ccccc43)n(-c3ccccc3)n2)cc1C are the same in Activity at 0.5 h: 62% for the first, 62% for the second.

biological target: T3, ATP-dependent translocase ABCB1 (Homo sapiens, UniProt P08183); experiment: Reversal of P-gp mediated multidrug resistance in human DU145-TxR cells overexpressing P-gp assessed as potentiation of paclitaxel-induced cytotoxicity by measuring fold reduction paclitaxel IC50 at 10 uM after 48 hrs by MTT assay relative to paclitaxel alone; type: cell-based; conditions: not given
Procedure, shortened: (§1)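 DU145TXR cells seeded at 3000 per well, 24 h later treated 48 h with paclitaxel alone or with 3, 5, 7 or 10 μM inhibitor in complete medium (DMSO vehicle). MTT 4 h, formazan dissolved in DMSO, A570 read, background subtracted, viability relative to DMSO. IC50 by four-parameter nonlinear fit; eight replicates, at least two experiments. Fold values compare paclitaxel alone or with parent inhibitor.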

T3 sequence (P08183 whole entry): as above

Compared with Cc1cc(C)c(-c2cc(NC(=O)CSc3n[nH]c(C4CC4)n3)n(-c3ccccc3)n2)cc1C, Cc1cc(C)c(-c2cc(NC(=O)CSCC(=O)N3c4ccccc4CCc4ccccc43)n(-c3ccccc3)n2)cc1C is higher in “fold change (FC)” value: 101 for the first, 530 for the second.

biological target: T3, ATP-dependent translocase ABCB1; experiment: Reversal of P-gp mediated multidrug resistance in human DU145-TxR cells overexpressing P-gp assessed as potentiation of paclitaxel-induced cytotoxicity by measuring fold reduction paclitaxel IC50 at 7 uM after 48 hrs by MTT assay relative to parent compound; type: cell-based; conditions: not given; procedure, shortened: as §1

Going from Cc1cc(C)c(-c2cc(NC(=O)CSc3n[nH]c(C4CC4)n3)n(-c3ccccc3)n2)cc1C to Cc1cc(C)c(-c2cc(NC(=O)CSCC(=O)N3c4ccccc4CCc4ccccc43)n(-c3ccccc3)n2)cc1C, the “fold change (FC)” value rises from 1 to 10.

biological target: T1, P-glycoprotein (ABCB1, mouse MDR3) ATPase; experiment: Effect on basal ATPase hydrolysis of recombinant mouse MDR3 expressed in Pichia pastoris measured after 30 mins in presence of NADH by coupled enzyme assay (reference value: 100 +/- 7 %); design: scale not given: the % may be the effect or the level left; conditions: recombinant mouse MDR3 (P-gp) expressed in Pichia pastoris, read-out: Activity

Compared with Cc1cc(C)c(-c2cc(NC(=O)CSc3n[nH]c(C4CC4)n3)n(-c3ccccc3)n2)cc1C, Cc1cc(C)c(-c2cc(NC(=O)CSCC(=O)N3c4ccccc4CCc4ccccc43)n(-c3ccccc3)n2)cc1C is lower in Activity at 0.5 h: 95% for the first, 88% for the second.

biological target: T3, ATP-dependent translocase ABCB1; experiment: Ratio of inhibition of P-gp overexpressed in human DU145-TxR cells assessed as increase in intracellular compound accumulation after 2.5 hrs in presence of tariquidar by LC-MS/MS analysis to Inhibition of P-gp overexpressed in human DU145-TxR cells assessed as decrease in intracellular compound accumulation after 2.5 hrs in absence of tariquidar by LC-MS/MS analysis; type: cell-based; conditions: not given
Procedure, shortened: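 P-gp-overexpressing DU145TXR cells exposed to test compounds with or without tariquidar. Intracellular compound measured by LC–MS/MS, with daunorubicin as a transported-substrate control. Ratio is accumulation with tariquidar divided by accumulation without.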

Cc1cc(C)c(-c2cc(NC(=O)CSc3n[nH]c(C4CC4)n3)n(-c3ccccc3)n2)cc1C and Cc1cc(C)c(-c2cc(NC(=O)CSCC(=O)N3c4ccccc4CCc4ccccc43)n(-c3ccccc3)n2)cc1C are the same in Ratio: 1 for the first, 1 for the second.

biological target: T3, ATP-dependent translocase ABCB1; experiment: Inhibition of P-gp overexpressed in human DU145-TxR cells assessed as increase in cellular accumulation of calcein AM at 2 uM preincubated for 6 hrs followed by calcein AM addition by fluorescence imaging analysis; type: cell-based; conditions: not given
Procedure, shortened: (§2)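 Confluent DU145TXR monolayers in phenol red-free RPMI 1640 given 2 μM inhibitor (DMSO vehicle) and 1 μg mL−1 calcein AM, either added together or after a 6 h inhibitor-only preincubation at 37 °C. Calcein fluorescence (ex 485 / em 535 nm) read over 60 min at 20 min intervals. Six replicates, at least two independent experiments.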

In the case of Cc1cc(C)c(-c2cc(NC(=O)CSc3n[nH]c(C4CC4)n3)n(-c3ccccc3)n2)cc1C, the “inhibition (INH)” value is reported as “Active”.
For Cc1cc(C)c(-c2cc(NC(=O)CSCC(=O)N3c4ccccc4CCc4ccccc43)n(-c3ccccc3)n2)cc1C, the “inhibition (INH)” value was “Active”.

biological target: T3, ATP-dependent translocase ABCB1; experiment: Reversal of P-gp mediated multidrug resistance in human DU145-TxR cells overexpressing P-gp assessed as potentiation of paclitaxel-induced cytotoxicity by measuring fold reduction paclitaxel IC50 at 10 uM after 48 hrs by MTT assay relative to parent compound; type: cell-based; conditions: not given; procedure, shortened: as §1

First: Cc1cc(C)c(-c2cc(NC(=O)CSc3n[nH]c(C4CC4)n3)n(-c3ccccc3)n2)cc1C
Second: Cc1cc(C)c(-c2cc(NC(=O)CSCC(=O)N3c4ccccc4CCc4ccccc43)n(-c3ccccc3)n2)cc1C
The “fold change (FC)” value of the first is lower: 1 for the first, 5 for the second.

biological target: T3, ATP-dependent translocase ABCB1; experiment: Reversal of P-gp mediated multidrug resistance in human DU145-TxR cells overexpressing P-gp assessed as potentiation of paclitaxel-induced cytotoxicity by measuring fold reduction paclitaxel IC50 at 3 uM after 48 hrs by MTT assay relative to paclitaxel alone; type: cell-based; conditions: not given; procedure, shortened: as §1

First: Cc1cc(C)c(-c2cc(NC(=O)CSc3n[nH]c(C4CC4)n3)n(-c3ccccc3)n2)cc1C
Second: Cc1cc(C)c(-c2cc(NC(=O)CSCC(=O)N3c4ccccc4CCc4ccccc43)n(-c3ccccc3)n2)cc1C
The “fold change (FC)” value of the first is lower: 3 for the first, 13 for the second.

biological target: T3, ATP-dependent translocase ABCB1; experiment: Reversal of P-gp mediated multidrug resistance in human DU145-TxR cells overexpressing P-gp assessed as potentiation of paclitaxel-induced cytotoxicity by measuring fold reduction paclitaxel IC50 at 5 uM after 48 hrs by MTT assay relative to paclitaxel alone; type: cell-based; conditions: not given; procedure, shortened: as §1

Going from Cc1cc(C)c(-c2cc(NC(=O)CSc3n[nH]c(C4CC4)n3)n(-c3ccccc3)n2)cc1C to Cc1cc(C)c(-c2cc(NC(=O)CSCC(=O)N3c4ccccc4CCc4ccccc43)n(-c3ccccc3)n2)cc1C, the “fold change (FC)” value rises from 11 to 41.

biological target: T2, P-glycoprotein (ABCB1, MDR1) ATPase; experiment: Effect on basal ATPase hydrolysis of recombinant human MDR1 expressed in Pichia pastoris measured after 30 mins in presence of NADH by coupled enzyme assay (reference value: 100 +/- 5 %); design: scale not given: the % may be the effect or the level left; conditions: recombinant human MDR1 (P-gp) expressed in Pichia pastoris, read-out: Activity

Cc1cc(C)c(-c2cc(NC(=O)CSCC(=O)N3c4ccccc4CCc4ccccc43)n(-c3ccccc3)n2)cc1C gave an Activity at 0.5 h of 83%.

biological target: T3, ATP-dependent translocase ABCB1; experiment: Reversal of P-gp mediated multidrug resistance in human DU145-TxR cells overexpressing P-gp assessed as potentiation of paclitaxel-induced cytotoxicity by measuring fold reduction paclitaxel IC50 at 7 uM after 48 hrs by MTT assay relative to paclitaxel alone; type: cell-based; conditions: not given; procedure, shortened: as §1

First: Cc1cc(C)c(-c2cc(NC(=O)CSc3n[nH]c(C4CC4)n3)n(-c3ccccc3)n2)cc1C
Second: Cc1cc(C)c(-c2cc(NC(=O)CSCC(=O)N3c4ccccc4CCc4ccccc43)n(-c3ccccc3)n2)cc1C
The “fold change (FC)” value of the first is lower: 36 for the first, 353 for the second.

biological target: T3, ATP-dependent translocase ABCB1; experiment: Reversal of P-gp mediated multidrug resistance in human DU145-TxR cells overexpressing P-gp assessed as potentiation of paclitaxel-induced cytotoxicity by measuring fold reduction paclitaxel IC50 at 5 uM after 48 hrs by MTT assay relative to parent compound; type: cell-based; conditions: not given; procedure, shortened: as §1

First: Cc1cc(C)c(-c2cc(NC(=O)CSc3n[nH]c(C4CC4)n3)n(-c3ccccc3)n2)cc1C
Second: Cc1cc(C)c(-c2cc(NC(=O)CSCC(=O)N3c4ccccc4CCc4ccccc43)n(-c3ccccc3)n2)cc1C
The “fold change (FC)” value of the first is lower: 1 for the first, 3.7 for the second.

biological target: T3, ATP-dependent translocase ABCB1; experiment: Reversal of P-gp mediated multidrug resistance in human DU145-TxR cells overexpressing P-gp assessed as potentiation of paclitaxel-induced cytotoxicity by measuring fold reduction paclitaxel IC50 at 3 uM after 48 hrs by MTT assay relative to parent compound; type: cell-based; conditions: not given; procedure, shortened: as §1

Going from Cc1cc(C)c(-c2cc(NC(=O)CSc3n[nH]c(C4CC4)n3)n(-c3ccccc3)n2)cc1C to Cc1cc(C)c(-c2cc(NC(=O)CSCC(=O)N3c4ccccc4CCc4ccccc43)n(-c3ccccc3)n2)cc1C, the “fold change (FC)” value rises from 1 to 3.8.

test system: P-glycoprotein 1 Abcb1a (Mus musculus); experiment: Inhibition of 2',3'-(2,2,5,5,-tetramethyl-3-pyrroline-l-oxyl-3-carboxylic acid ester)ATP interaction with mouse MDR3 P-gp expressed in Escherichia coli BL21 (DE3) assessed as reduction in ATP binding from 2 to 1 of nucleotide to mol of protein by ESR analysis (reference value: 1.8 +/- 0.1); conditions: not given; call rule not given here

Compared with Cc1cc(C)c(-c2cc(NC(=O)CSc3n[nH]c(C4CC4)n3)n(-c3ccccc3)n2)cc1C, Cc1cc(C)c(-c2cc(NC(=O)CSCC(=O)N3c4ccccc4CCc4ccccc43)n(-c3ccccc3)n2)cc1C is lower in Activity: 1.9 for the first, 1.8 for the second.

biological target: T3, ATP-dependent translocase ABCB1; experiment: Inhibition of P-gp overexpressed in human DU145-TxR cells assessed as increase in cellular accumulation of calcein AM at 2 uM pretreated followed by calcein AM addition by fluorescence imaging analysis; type: cell-based; conditions: not given; procedure, shortened: as §2

In the case of Cc1cc(C)c(-c2cc(NC(=O)CSc3n[nH]c(C4CC4)n3)n(-c3ccccc3)n2)cc1C, the “inhibition (INH)” value is reported as “Active”.
In the case of Cc1cc(C)c(-c2cc(NC(=O)CSCC(=O)N3c4ccccc4CCc4ccccc43)n(-c3ccccc3)n2)cc1C, the “inhibition (INH)” value is reported as “Active”.
